Assay results: ChEMBL document CHEMBL3745692, “Novel iodoacetamido benzoheterocyclic derivatives with potent antileukemic activity are inhibitors of STAT5 phosphorylation” (Eur J Med Chem, 2016)

Experiments:
[1] = molecular target: T1, Signal transducer and activator of transcription 5A (Homo sapiens) (UniProt P42229); assay: Inhibition of STAT5 phosphorylation in human K562 cells at 0.5 uM after 24 hrs by flow cytometry (reference value: 315.56); type: cell-based
T1 sequence (whole entry): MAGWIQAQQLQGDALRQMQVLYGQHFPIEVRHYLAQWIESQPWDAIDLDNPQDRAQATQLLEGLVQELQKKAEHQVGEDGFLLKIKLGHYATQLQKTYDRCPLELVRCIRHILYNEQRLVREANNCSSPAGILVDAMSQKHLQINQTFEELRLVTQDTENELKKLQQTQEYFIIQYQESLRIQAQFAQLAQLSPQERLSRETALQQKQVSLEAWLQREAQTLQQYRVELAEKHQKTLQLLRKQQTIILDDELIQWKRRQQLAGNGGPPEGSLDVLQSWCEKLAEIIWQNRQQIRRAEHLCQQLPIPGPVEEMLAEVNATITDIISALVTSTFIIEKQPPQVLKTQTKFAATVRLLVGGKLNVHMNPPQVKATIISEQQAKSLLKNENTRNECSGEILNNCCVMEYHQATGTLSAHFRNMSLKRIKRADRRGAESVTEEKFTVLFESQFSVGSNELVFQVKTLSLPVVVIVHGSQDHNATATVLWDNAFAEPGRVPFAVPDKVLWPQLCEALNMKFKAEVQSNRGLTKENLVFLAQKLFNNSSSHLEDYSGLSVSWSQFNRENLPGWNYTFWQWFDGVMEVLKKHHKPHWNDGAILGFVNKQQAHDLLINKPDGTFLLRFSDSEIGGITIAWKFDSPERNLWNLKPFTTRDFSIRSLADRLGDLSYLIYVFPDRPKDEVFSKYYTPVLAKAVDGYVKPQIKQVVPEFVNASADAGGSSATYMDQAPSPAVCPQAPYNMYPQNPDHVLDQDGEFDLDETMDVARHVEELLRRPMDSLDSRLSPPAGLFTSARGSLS
How it was run: (§1)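 After 24 h exposure, about 1×10^6 K562 cells were PBS-washed and fixed/permeabilised for 20 min at 4 °C. They were then stained for 30 min at 4 °C with PE-conjugated anti-pSTAT5 monoclonal antibody, with an isotype antibody as control. Median fluorescence was read by flow cytometry and compared with untreated cells stained for pSTAT5.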

[2] = molecular target: T1, Signal transducer and activator of transcription 5A (Homo sapiens); assay: Inhibition of STAT5 phosphorylation in human K562 cells at 0.5 uM after 24 hrs by flow cytometry relative to control; type: cell-based; how it was run: as §1
[3] = tested on: K562; assay: Potency index, ratio IC50 of imatinib mesilate to IC50 of compound for antiprolifertive activity against human K562; type: functional
How it was run: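 K562 cells grown in RPMI 1640 with 10% FCS at 37 °C, 5% CO2. 2×10^5 cells/mL exposed to a range of concentrations for 48 h. Viable cells counted by trypan blue exclusion, as % of control.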

[4] = tested on: K562; assay: Potency index, ratio AC50 of imatinib mesilate to AC50 of compound for induction of apoptosis in human K562; type: functional
How it was run: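 K562 cells in RPMI 1640 with 10% FCS, treated 48 h over a concentration range. Apoptosis scored morphologically after acridine orange/ethidium bromide staining (≥300 cells counted, chromatin condensation, apoptotic bodies) and by annexin V-FITC/propidium iodide flow cytometry. AC50 is the concentration giving 50% apoptotic cells, mean ± SE of 2–3 experiments.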

[5] = tested on: K562; assay: Antiproliferative activity against human K562 cells after 48 hrs by trypan blue dye exclusion assay; type: functional, cell-based; settings: K562, 48 h
[6] = tested on: K562; assay: Induction of apoptosis in human K562 cells after 48 hrs by annexinV and propidium iodide staining based flow cytometry; type: functional, cell-based; settings: K562, 48 h
How it was run: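 After 48 h drug exposure, 1×10^6 cells were washed in PBS and spun at 200×g for 5 min. They were stained with FITC-annexin V plus propidium iodide for 15 min at 20 °C and annexin V-positive cells counted by flow cytometry. Apoptosis was also scored morphologically with acridine orange/ethidium bromide, counting at least 300 cells. AC50 is the concentration inducing apoptosis in 50% of cells; mean ± SE from two to three experiments.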

[7] = tested on: K562; assay: Cell cycle arrest in human K562 cells assessed as accumulation at G1 phase at 0.5 uM for 24 hrs by propidium iodide staining based flow cytometry (reference value: 39.27%); type: functional
How it was run: (§2)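 K562 cells in RPMI 1640 with 10% FCS, penicillin/streptomycin and L-glutamine, 5% CO2, 37 °C; exposed 24 h. Cells washed in ice-cold PBS, resuspended at 1×10^6/mL in hypotonic solution of propidium iodide 50 µg/mL in 0.1% sodium citrate plus 0.03% nonidet P-40 for 30 min. DNA content read as single-parameter flow cytometry histograms; phase distribution modelled.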

[8] = tested on: K562; assay: Cell cycle arrest in human K562 cells assessed as accumulation at S-phase at 0.5 uM for 24 hrs by propidium iodide staining based flow cytometry (reference value: 47.84%); type: functional; how it was run: as §2
[9] = tested on: K562; assay: Cell cycle arrest in human K562 cells assessed as accumulation at G2M-phase at 0.5 uM for 24 hrs by propidium iodide staining based flow cytometry (reference value: 12.89%); type: functional; how it was run: as §2

Q: For `COc1cc2oc(C(=O)c3cc(OC)c(OC)c(OC)c3)c(C)c2cc1NC(=O)CI`, which Flu intensity [1] is on record?
A: 176

Q: What about the inhibition [2] of the same molecule?
A: 44%

Q: And the “Ratio IC50” value [3]?
A: 3.1

Q: And the “Ratio IC50” value [4]?
A: 2.7

Q: And the IC50 [5]?
A: 70 nM

Q: And the AC50 [6]?
A: 250 nM

Q: What about the Activity [7] of the same molecule?
A: 35.78%

Q: And the Activity [8]?
A: 35.47%

Q: And the Activity [9]?
A: 28.76%
